Blank lines part the entries; values can stand above or below the molecule they belong to.
Assays:
[1] = test system: MDA-MB-435; assay: Growth inhibition of human MDA-MB-435 cells at 10 uM after 48 hrs; type: functional; details: MDA-MB-435, 48 h, read-out: GI
Procedure, shortened: (§1)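 Single-dose primary screen in the NCI 60 human tumour cell line panel, run at the NCI facility. The panel covers nine subpanels: leukaemia, non-small cell lung, colon, CNS, melanoma, ovarian, renal, prostate and breast. Read-out was percent growth of treated cells, shown as a mean graph and reported as percent growth inhibition.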

[2] = test system: CAKI-1; assay: Growth inhibition of human CAKI-1 cells at 10 uM after 48 hrs; type: functional; details: CAKI-1, 48 h, read-out: GI; procedure, shortened: as §1
[3] = test system: A549; assay: Growth inhibition of human A549 cells at 10 uM after 48 hrs; type: functional; details: A549, 48 h, read-out: GI; procedure, shortened: as §1
[4] = test system: MCF7; assay: Growth inhibition of human MCF7 cells at 10 uM after 48 hrs; type: functional; details: MCF7, 48 h, read-out: GI; procedure, shortened: as §1
[5] = test system: SNB-75; assay: Growth inhibition of human SNB75 cells at 10 uM after 48 hrs; type: functional; details: SNB-75, 48 h, read-out: GI
Procedure, shortened: (§2)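 NCI 60-cell-line disease-oriented human tumor panel, single-dose primary screen at 10 µM. Data given as mean-graph percent growth of treated cells, reported as percent growth inhibition (GI %).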

[6] = molecular target: T1, Dihydrofolate reductase (Bos taurus, UniProt P00376); assay: Inhibition of bovine liver DHFR measured for every 1 min of 10 mins
T1 sequence (P00376 whole entry): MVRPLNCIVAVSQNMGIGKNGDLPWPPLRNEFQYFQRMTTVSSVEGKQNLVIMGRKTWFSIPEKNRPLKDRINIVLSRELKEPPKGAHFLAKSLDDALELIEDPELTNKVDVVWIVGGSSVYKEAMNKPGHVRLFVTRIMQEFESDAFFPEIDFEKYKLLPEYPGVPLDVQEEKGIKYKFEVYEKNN

[7] = test system: A498; assay: Growth inhibition of human A498 cells at 10 uM after 48 hrs; type: functional; details: A498, 48 h, read-out: GI; procedure, shortened: as §1
[8] = Cytotoxicity against human renal cancer cells at 10 uM after 48 hrs; type: functional; details: Cancer cell lines
[9] = test system: U-251; assay: Growth inhibition of human U251 cells at 10 uM after 48 hrs; type: functional; details: U-251, 48 h, read-out: GI; procedure, shortened: as §2
[10] = test system: SNB-19; assay: Growth inhibition of human SNB19 cells at 10 uM after 48 hrs; type: functional; details: SNB-19, 48 h, read-out: GI; procedure, shortened: as §2
[11] = Growth inhibition of human Hs 578T cells at 10 uM after 48 hrs; type: functional; details: read-out: GI; procedure, shortened: as §1
[12] = Cytotoxicity against human breast cancer cells at 10 uM after 48 hrs; type: functional; details: Cancer cell lines; procedure, shortened: as §1
[13] = test system: KM12; assay: Growth inhibition of human KM12 cells at 10 uM after 48 hrs; type: functional; details: KM12, 48 h, read-out: GI; procedure, shortened: as §1
[14] = Growth inhibition of human NCI-ADR-RES cells at 10 uM after 48 hrs; type: functional; details: read-out: GI; procedure, shortened: as §1
[15] = test system: SK-MEL-5; assay: Growth inhibition of human SK-MEL-5 cells at 10 uM after 48 hrs; type: functional; details: SK-MEL-5, 48 h, read-out: GI; procedure, shortened: as §2
[16] = Growth inhibition of human OVCAR4 cells at 10 uM after 48 hrs; type: functional; details: OVCAR-4, 48 h, read-out: GI; procedure, shortened: as §1
[17] = test system: SF-295; assay: Growth inhibition of human SF295 cells at 10 uM after 48 hrs; type: functional; details: SF-295, 48 h, read-out: GI; procedure, shortened: as §2
[18] = test system: SR; assay: Growth inhibition of human SR cells at 10 uM after 48 hrs; type: functional; details: read-out: GI; procedure, shortened: as §2
[19] = Growth inhibition of human HOP92 cells at 10 uM after 48 hrs; type: functional; details: HOP-92, 48 h, read-out: GI; procedure, shortened: as §1
[20] = test system: ACHN; assay: Growth inhibition of human ACHN cells at 10 uM after 48 hrs; type: functional; details: read-out: GI; procedure, shortened: as §1
[21] = test system: TK-10; assay: Growth inhibition of human TK10 cells at 10 uM after 48 hrs; type: functional; details: TK-10, 48 h, read-out: GI; procedure, shortened: as §2
[22] = Cytotoxicity against human prostate cancer cells at 10 uM after 48 hrs; type: functional; details: Cancer cell lines
[23] = test system: DU-145; assay: Growth inhibition of human DU145 cells at 10 uM after 48 hrs; type: functional; details: DU-145, 48 h, read-out: GI; procedure, shortened: as §1
[24] = Growth inhibition of human UACC257 cells at 10 uM after 48 hrs; type: functional; details: UACC-257, 48 h, read-out: GI; procedure, shortened: as §2
[25] = test system: OVCAR-8; assay: Growth inhibition of human OVCAR8 cells at 10 uM after 48 hrs; type: functional; details: OVCAR-8, 48 h, read-out: GI; procedure, shortened: as §1
[26] = Growth inhibition of human SF539 cells at 10 uM after 48 hrs; type: functional; details: SF-539, 48 h, read-out: GI; procedure, shortened: as §2
[27] = Growth inhibition of human UO31 cells at 10 uM after 48 hrs; type: functional; details: UO-31, 48 h, read-out: GI; procedure, shortened: as §2
[28] = test system: K562; assay: Growth inhibition of human K562 cells at 10 uM after 48 hrs; type: functional; details: K562, 48 h, read-out: GI; procedure, shortened: as §1
[29] = Cytotoxicity against human CNS cancer cells at 10 uM after 48 hrs; type: functional; details: Cancer cell lines
[30] = Growth inhibition of human OVCAR5 cells at 10 uM after 48 hrs; type: functional; details: OVCAR-5, 48 h, read-out: GI; procedure, shortened: as §1
[31] = test system: SN12C; assay: Growth inhibition of human SN12C cells at 10 uM after 48 hrs; type: functional; details: read-out: GI; procedure, shortened: as §2
[32] = Cytotoxicity against human leukemia cells at 10 uM after 48 hrs; type: functional; details: Leukemia cell
[33] = test system: HOP-62; assay: Growth inhibition of human HOP62 cells at 10 uM after 48 hrs; type: functional; details: HOP-62, 48 h, read-out: GI; procedure, shortened: as §1
[34] = Cytotoxicity against human non-small cell lung cancer cells at 10 uM after 48 hrs; type: functional; details: Cancer cell lines; procedure, shortened: as §1
[35] = test system: MDA-MB-231; assay: Growth inhibition of human MDA-MB-231 cells at 10 uM after 48 hrs; type: functional; details: MDA-MB-231, 48 h, read-out: GI; procedure, shortened: as §1
[36] = test system: SK-OV-3; assay: Growth inhibition of human SKOV3 cells at 10 uM after 48 hrs; type: functional; details: SK-OV-3, 48 h, read-out: GI; procedure, shortened: as §2
[37] = test system: 786-0; assay: Growth inhibition of human 786-0 cells at 10 uM after 48 hrs; type: functional; details: 786-0, 48 h, read-out: GI; procedure, shortened: as §1
[38] = test system: T47D; assay: Growth inhibition of human T47D cells at 10 uM after 48 hrs; type: functional; details: read-out: GI; procedure, shortened: as §2
[39] = test system: SK-MEL-28; assay: Growth inhibition of human SK-MEL-28 cells at 10 uM after 48 hrs; type: functional; details: SK-MEL-28, 48 h, read-out: GI; procedure, shortened: as §2
[40] = Cytotoxicity against human melanoma cells at 10 uM after 48 hrs; type: functional; details: Melanoma cell; procedure, shortened: as §1
[41] = Cytotoxicity against human colon cancer cells at 10 uM after 48 hrs; type: functional; details: Cancer cell lines; procedure, shortened: as §1
[42] = Growth inhibition of human EKVX cells at 10 uM after 48 hrs; type: functional; details: read-out: GI; procedure, shortened: as §1
[43] = test system: NCI-H322M; assay: Growth inhibition of human NCI-H322M cells at 10 uM after 48 hrs; type: functional; details: read-out: GI; procedure, shortened: as §1
[44] = test system: NCI-H460; assay: Growth inhibition of human NCI-H460 cells at 10 uM after 48 hrs; type: functional; details: NCI-H460, 48 h, read-out: GI; procedure, shortened: as §1
[45] = test system: IGROV-1; assay: Growth inhibition of human IGROV1 cells at 10 uM after 48 hrs; type: functional; details: IGROV-1, 48 h, read-out: GI; procedure, shortened: as §1
[46] = test system: SK-MEL-2; assay: Growth inhibition of human SK-MEL-2 cells at 10 uM after 48 hrs; type: functional; details: SK-MEL-2, 48 h, read-out: GI; procedure, shortened: as §2
[47] = test system: SF-268; assay: Growth inhibition of human SF268 cells at 10 uM after 48 hrs; type: functional; details: SF-268, 48 h, read-out: GI; procedure, shortened: as §2
[48] = test system: PC-3; assay: Growth inhibition of human PC3 cells at 10 uM after 48 hrs; type: functional; details: PC-3, 48 h, read-out: GI; procedure, shortened: as §1
[49] = test system: NCI-H23; assay: Growth inhibition of human NCI-H23 cells at 10 uM after 48 hrs; type: functional; details: NCI-H23, 48 h, read-out: GI; procedure, shortened: as §1
[50] = test system: UACC-62; assay: Growth inhibition of human UACC62 cells at 10 uM after 48 hrs; type: functional; details: UACC-62, 48 h, read-out: GI; procedure, shortened: as §2
[51] = test system: OVCAR-3; assay: Growth inhibition of human OVCAR3 cells at 10 uM after 48 hrs; type: functional; details: OVCAR-3, 48 h, read-out: GI; procedure, shortened: as §1
[52] = read-out: LC50 (the source's name)

SMILES: COc1ccc(/C=C2\CCCc3c2nc(C)nc3-c2ccc(OC)c(OC)c2)cc1OC
inhibition of growth at 10 µM [1]: 98.5%
inhibition of growth at 10 µM [2]: 94.9%
inhibition of growth at 10 µM [3]: 82.1%
inhibition of growth at 10 µM [4]: 73.7%
inhibition of growth at 10 µM [5]: 64.8%
IC50 [6]: 0.1 µM
inhibition of growth at 10 µM [7]: 94.1%
CC50 [8]: 96.9 µM
GI50 [8]: 23.7 µM
TGI [8]: 98.7 µM
inhibition of growth at 10 µM [9]: 81.8%
inhibition of growth at 10 µM [10]: 39.6%
inhibition of growth at 10 µM [11]: 41%
GI50 [12]: 15.7 µM
LC50 (concentration killing 50% of cells) [12]: 99.2 µM
TGI [12]: 80.6 µM
inhibition of growth at 10 µM [13]: 93.8%
inhibition of growth at 10 µM [14]: 88.8%
inhibition of growth at 10 µM [15]: 93.8%
inhibition of growth at 10 µM [16]: 79.1%
inhibition of growth at 10 µM [17]: 97%
inhibition of growth at 10 µM [18]: < 30%
inhibition of growth at 10 µM [19]: 69.9%
inhibition of growth at 10 µM [20]: 90.2%
inhibition of growth at 10 µM [21]: 87.8%
GI50 [22]: 26.9 µM
LC50 [22]: > 100 µM
TGI [22]: > 100 µM
inhibition of growth at 10 µM [23]: 92.7%
inhibition of growth at 10 µM [24]: 79.8%
inhibition of growth at 10 µM [25]: 96.9%
inhibition of growth at 10 µM [26]: 82.9%
inhibition of growth at 10 µM [27]: 65.7%
inhibition of growth at 10 µM [28]: 94.1%
GI50 [29]: 34.2 µM
TGI [29]: > 100 µM
CC50 [29, 52]: > 100 µM
inhibition of growth at 10 µM [30]: 95.3%
inhibition of growth at 10 µM [31]: 94.1%
GI50 [32]: 6.8 µM
LC50 [32]: > 100 µM
TGI [32]: 92.7 µM
inhibition of growth at 10 µM [33]: 67.9%
GI50 [34]: 37.8 µM
TGI [34]: 90.2 µM
CC50 [34, 52]: > 100 µM
inhibition of growth at 10 µM [35]: 92.9%
inhibition of growth at 10 µM [36]: 93%
inhibition of growth at 10 µM [37]: 90.8%
inhibition of growth at 10 µM [38]: 88.8%
inhibition of growth at 10 µM [39]: 77%
GI50 [40]: 26.9 µM
TGI [40]: > 100 µM
CC50 [40, 52]: > 100 µM
GI50 [41]: 28.9 µM
TGI [41]: 88.9 µM
CC50 [41, 52]: > 100 µM
inhibition of growth at 10 µM [42]: < 30%
inhibition of growth at 10 µM [43]: 52.6%
inhibition of growth at 10 µM [44]: 99.4%
inhibition of growth at 10 µM [45]: 75.6%
inhibition of growth at 10 µM [46]: 94.1%
inhibition of growth at 10 µM [47]: 80%
inhibition of growth at 10 µM [48]: 68%
inhibition of growth at 10 µM [49]: 70.9%
inhibition of growth at 10 µM [50]: 89.1%
inhibition of growth at 10 µM [51]: 97.1%

IC50 [6]: 12 µM
SMILES: Clc1ccc(/C=C2\CCCC3=C(c4ccc(Cl)cc4)Nc4cc(Cl)c(Cl)cc4N=C32)cc1
